Results: PMC8481180 (Clinical Drug Investigation, 2021)
Entries after “also recorded” stand apart in the source; their conditions may differ. Read-outs that look alike come from different tables or passages of the source.

Columns and labels:
[1] = Comparison of pharmacokinetics, Japanese versus non-Japanese subjects; type: in vivo, human; settings: Day 10
Procedure, shortened: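 Day-10 Japanese multiple-dose pharmacokinetic parameters were compared with a prior Phase I non-Japanese study (MAD part). Parameters were log-transformed to give geometric mean ratios with 90% confidence intervals. Cmax and AUCτ were also normalised to 70 kg body weight. Six subjects per cohort.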

[2] = cited from earlier work
[3] = type: in vivo, human; settings: for Tmax: median (range)
Procedure, shortened: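 Oral suspension given fasted (10 h overnight), 6 subjects per dose. Blood (2 mL, K₂-EDTA) was taken pre-dose and 0.5–48 h after the first and Day-10 doses. Day-10 urine was collected pre-dose and over 0–3, 3–6, 6–12 and 12–24 h. Analysis used validated methods and non-compartmental methods with actual sampling times. AUC was by log-linear trapezoidal rule.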

[4] = SMAD study, fasting and fed healthy volunteers; cited from earlier work
LTE4 in urine = test: Creatine-normalized urine LTE4 quantification; type: in vivo, human
Procedure, shortened: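 Urinary LTE₄ was normalised to creatinine. On Days 1 and 10, samples were a pre-dose spot, pooled 0–3, 3–6, 6–9 and 9–12 h collections, and spots at 24 and 36 h. Only pre-dose spots were taken on Days 3–9. Inhibition was related to plasma exposure after oral doses of 60–600 mg.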

[5] = Pharmacokinetics in healthy non-Japanese subjects; type: in vivo, human; settings: for AUCτ, non-Japanese geometric mean, body weight normalized to 70 kg: Day 10
[6] = Clinical safety and tolerability in healthy Japanese subjects; type: in vivo, human
Procedure, shortened: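 Randomised, placebo-controlled: four cohorts of 8 (6 active, 2 placebo) received an oral amorphous suspension once on Day 1, then once daily on Days 3–10, fasted. Assessments were adverse events, vital signs, ECG, telemetry and routine clinical laboratory tests. They were taken before and at scheduled times after dosing and at follow-up 7–10 days after the final dose.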

[7] = Japanese, 60 mg OD, Day 1, geometric mean (CV%)
[8] = Japanese, 60 mg OD, Day 10, geometric mean (CV%)
[9] = Japanese, 180 mg OD, Day 1, geometric mean (CV%)
[10] = Japanese, 180 mg OD, Day 10, geometric mean (CV%)
[11] = Japanese, 360 mg OD, Day 1, geometric mean (CV%)
[12] = Japanese, 360 mg OD, Day 10, geometric mean (CV%)
[13] = Japanese, 600 mg OD, Day 1, geometric mean (CV%)
[14] = Japanese, 600 mg OD, Day 10, geometric mean (CV%)

Cc1cc(-c2ccc(C(=O)[C@@H]3CCCC[C@H]3C(=O)Nc3cnn4c3C(=O)NCC4)cc2)n[nH]1 [AZD5718]
AUCτ GMR Japanese versus non-Japanese, % (90% CI) ([1]; 60 mg): 82 (63–108) %
AUCτ GMR Japanese versus non-Japanese, % (90% CI), body weight normalized to 70 kg ([1]; 60 mg): 72 (55–95) %
Cmax GMR Japanese versus non-Japanese, % (90% CI) ([1]; 60 mg): 72 (54–97) %
Cmax GMR Japanese versus non-Japanese, % (90% CI), body weight normalized to 70 kg ([1]; 60 mg): 63 (48–84) %
AUCτ GMR Japanese versus non-Japanese, % (90% CI) ([1]; 180 mg): 131 (88–196) %
AUCτ GMR Japanese versus non-Japanese, % (90% CI), body weight normalized to 70 kg ([1]; 180 mg): 101 (71–144) %
Cmax GMR Japanese versus non-Japanese, % (90% CI) ([1]; 180 mg): 126 (82–195) %
Cmax GMR Japanese versus non-Japanese, % (90% CI), body weight normalized to 70 kg ([1]; 180 mg): 97 (65–145) %
AUCτ GMR Japanese versus non-Japanese, % (90% CI) ([1]; 360 mg): 124 (83–186) %
AUCτ GMR Japanese versus non-Japanese, % (90% CI), body weight normalized to 70 kg ([1]; 360 mg): 102 (70–149) %
Cmax GMR Japanese versus non-Japanese, % (90% CI) ([1]; 360 mg): 108 (72–162) %
Cmax GMR Japanese versus non-Japanese, % (90% CI), body weight normalized to 70 kg ([1]; 360 mg): 89 (60–131) %
AUCτ GMR Japanese versus non-Japanese, % (90% CI) ([1]; 600 mg): 118 (73–190) %
AUCτ GMR Japanese versus non-Japanese, % (90% CI), body weight normalized to 70 kg ([1]; 600 mg): 104 (69–156) %
Cmax GMR Japanese versus non-Japanese, % (90% CI) ([1]; 600 mg): 108 (66–178) %
Cmax GMR Japanese versus non-Japanese, % (90% CI), body weight normalized to 70 kg ([1]; 600 mg): 95 (64–142) %
time to steady-state levels ([2]; SMAD study, once-daily dosing): 2 to 3 days
terminal half-life ([2]; SMAD study): 10 h
AUCτ, non-Japanese geometric mean ([2]; non-Japanese, 60 mg multiple dosing, Day 10): 1386.3 nmol·h/L
AUCτ, non-Japanese geometric mean ([2]; non-Japanese, 180 mg multiple dosing, Day 10): 5128.4 nmol·h/L
AUCτ, non-Japanese geometric mean ([2]; non-Japanese, 360 mg multiple dosing, Day 10): 12,764.7 nmol∙h/L
AUCτ, non-Japanese geometric mean ([2]; non-Japanese, 600 mg multiple dosing, Day 10): 23,175.0 nmol∙h/L
Cmax ([2]; read-out: Cmax, non-Japanese geometric mean, non-Japanese, 60 mg multiple dosing, Day 10): 220 nM
AUCτ, Japanese geometric mean, body weight normalized to 70 kg ([3]; 60 mg, Day 10): 1056.0 nmol·h/L
AUCτ, Japanese geometric mean, body weight normalized to 70 kg ([3]; 180 mg, Day 10): 5896.7 nmol·h/L
AUCτ, Japanese geometric mean, body weight normalized to 70 kg ([3]; 360 mg, Day 10): 14,981.4 nmol∙h/L
AUCτ, Japanese geometric mean, body weight normalized to 70 kg ([3]; 600 mg, Day 10): 25,893.0 nmol∙h/L
Cmax ([3]; Japanese, 60 mg OD oral suspension, Day 1, geometric mean (CV%), n = 6): 140 nM
AUCτ [3, 7]: 862.9 (35.8) nmol∙h/L
CL/F [3, 7]: 142.1 (33.5) L/h
t½ [3, 7]: 10.1 (44.0) h
Tmax ([3]; Japanese, 60 mg OD, Day 1): 1.0 (1.0, 3.0) h
AUCτ [3, 8]: 1140.5 (25.5) nmol∙h/L
CL/F [3, 8]: 117.8 (25.5) L/h
CLR [3, 8]: 0.8 (22.5) L/h
Cmax [3, 8]: 159 nM
t½ [3, 8]: 12.8 (47.0) h
Tmax ([3]; Japanese, 60 mg OD, Day 10): 2.0 (1.0, 3.0) h
AUCτ [3, 9]: 4739.4 (33.3) nmol∙h/L
CL/F [3, 9]: 82.2 (35.8) L/h
Cmax [3, 9]: 1280 nM
t½ [3, 9]: 8.5 (47.9) h
Tmax ([3]; Japanese, 180 mg OD, Day 1): 1.0 (0.5, 2.0) h
AUCτ [3, 10]: 6724.5 (32.0) nmol∙h/L
CL/F [3, 10]: 60.0 (32.0) L/h
CLR [3, 10]: 0.8 (38.4) L/h
Cmax [3, 10]: 1570 nM
t½ [3, 10]: 8.6 (23.6) h
Tmax ([3]; Japanese, 180 mg OD, Day 10): 1.5 (1.0, 2.0) h
AUCτ [3, 11]: 8971.1 (47.6) nmol∙h/L
CL/F [3, 11]: 84.3 (51.7) L/h
Cmax [3, 11]: 2200 nM
t½ [3, 11]: 15.0 (100.5) h
Tmax ([3]; Japanese, 360 mg OD, Day 1): 1.0 (1.0, 2.1) h
AUCτ [3, 12]: 15,847.3 (47.8) nmol∙h/L
CL/F [3, 12]: 50.9 (47.8) L/h
CLR [3, 12]: 0.9 (21.0) L/h
Cmax [3, 12]: 3460 nM
t½ [3, 12]: 10.5 (29.1) h
Tmax ([3]; Japanese, 360 mg OD, Day 10): 2.0 (1.0, 3.0) h
AUCτ [3, 13]: 17,592.6 (39.9) nmol∙h/L
CL/F [3, 13]: 74.1 (40.0) L/h
Cmax [3, 13]: 5180 nM
t½ [3, 13]: 7.4 (25.5) h
Tmax ([3]; Japanese, 600 mg OD, Day 1): 1.0 (1.0, 2.0) h
AUCτ [3, 14]: 27,349.3 (48.8) nmol∙h/L
CL/F [3, 14]: 49.1 (48.8) L/h
CLR [3, 14]: 0.8 (16.8) L/h
Cmax [3, 14]: 6150 nM
t½ [3, 14]: 8.5 (35.1) h
Tmax ([3]; Japanese, 600 mg OD, Day 10): 1.0 (1.0, 2.0) h
Tmax (median) across doses ([3]; Japanese, 60–600 mg oral, fasted): 1 to 2 h
accumulation in AUCτ ([3]; Japanese, Day 10 versus Day 1, all doses): 32–77%
time to steady-state plasma concentrations ([3]; Japanese, once-daily dosing): 3 to 4 days
Cmax ([3]; read-out: Cmax, Japanese geometric mean, body weight normalized to 70 kg, 60 mg, Day 10): 147 nM
Cmax ([3]; read-out: Cmax, Japanese geometric mean, body weight normalized to 70 kg, 180 mg, Day 10): 1370 nM
Cmax ([3]; read-out: Cmax, Japanese geometric mean, body weight normalized to 70 kg, 360 mg, Day 10): 3270 nM
Cmax ([3]; read-out: Cmax, Japanese geometric mean, body weight normalized to 70 kg, 600 mg, Day 10): 5820 nM
tolerability [4]: well tolerated
time at which level of full LTE4 inhibition achieved (LTE4 in urine; Japanese, after the first dose, all doses): 8 h
sustained reduction in LTE4 in urine (LTE4 in urine; Japanese, all doses): above 80%
inhibition of LTE4 in urine after the first dose (LTE4 in urine; Japanese, all doses (60–600 mg)): > 80%
time of maximum reduction in LTE4 in urine post-dose (LTE4 in urine; after first dose, both Japanese and non-Japanese subjects): ≤ 12 h
urinary LTE4 inhibition versus AZD5718 exposure (LTE4 in urine; single and multiple doses, at plasma concentrations in the lower nM range): > 80%
AUCτ, non-Japanese geometric mean, body weight normalized to 70 kg ([5]; 60 mg): 1464.7 nmol·h/L
AUCτ, non-Japanese geometric mean, body weight normalized to 70 kg ([5]; 180 mg): 5837.1 nmol·h/L
AUCτ, non-Japanese geometric mean, body weight normalized to 70 kg ([5]; 360 mg): 14,647.6 nmol∙h/L
AUCτ, non-Japanese geometric mean, body weight normalized to 70 kg ([5]; 600 mg): 24,956.5 nmol∙h/L
Cmax ([5]; read-out: Cmax, non-Japanese geometric mean, body weight normalized to 70 kg, 60 mg, Day 10): 232 nM
Cmax ([5]; read-out: Cmax, non-Japanese geometric mean, body weight normalized to 70 kg, 180 mg, Day 10): 1420 nM
Cmax ([5]; read-out: Cmax, non-Japanese geometric mean, body weight normalized to 70 kg, 360 mg, Day 10): 3680 nM
Cmax ([5]; read-out: Cmax, non-Japanese geometric mean, body weight normalized to 70 kg, 600 mg, Day 10): 6130 nM
serious adverse events ([6]; Japanese, 60, 180, 360, 600 mg): No serious AEs
vital signs, ECG, telemetry, laboratory results ([6]; Japanese, all doses): no clinically significant trends
tolerability ([6]; Japanese, single and multiple oral doses 60, 180, 360, 600 mg): No clinically relevant safety and tolerability findings; also recorded: safe, well tolerated
